Assay: Toxicity liver stage against HepG2, at 10uM
Format: cell-based
Set-up: test concentration 10 uM, cell line HepG2-A16-CD81EGFP
Details: human, HepG2-A16-CD81EGFP cells; read-out: INHIBITION
How it was run: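 Uninfected HepG2-A16-CD81EGFP cells, 3 × 10^3 per well, 1536-well, plated on prespotted compound at 10 μM final, parasite-free screening media added to match infected plates; puromycin 10 μM positive, DMSO 0.5% negative; run in parallel with 48 h PbLuc assay at 37 °C, 5% CO2; viability by CellTiter-Glo luminescence, normalized to controls.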

SMILES: CN1CC=C(c2noc(CCC(=O)N3CCc4ccccc43)n2)CC1
- cytotoxicity at 10 µM: 7.22%

SMILES: C[C@@H](O)CNc1c(NCc2ccco2)c(=O)c1=O
- cytotoxicity at 10 µM: -7.58%

SMILES: O=C(O)c1nc(SCc2ccccc2)ncc1Br
- cytotoxicity at 10 µM: 0.231%

SMILES: COc1ccc(C2SCC(=O)Nc3n[nH]cc32)c(OC)c1OC (configuration not stated)
- cytotoxicity at 10 µM: 4.68%

SMILES: Cn1c(=O)[nH]c(=O)n2c(CC(=O)Nc3ccccc3)cnc12
- cytotoxicity at 10 µM: 5.81%

SMILES: O=C(c1cc2c(s1)CCC2)N1CCC(c2ccncc2)CC1
- cytotoxicity at 10 µM: 39.7%

SMILES: CNc1ccc(CC2CCCN(C(=O)c3cnccn3)C2)nn1 (configuration not stated)
- cytotoxicity at 10 µM: -9.27%

SMILES: CNc1ncccc1CN1CCCCC1c1ccnc(N)n1 (configuration not stated)
- cytotoxicity at 10 µM: -12.3%

SMILES: Cc1ncccc1Oc1nccnc1C1CCN(S(C)(=O)=O)CC1
- cytotoxicity at 10 µM: -7.88%

SMILES: CC(C)(C)CN1CCCC12Cc1ccccc1CNC2=O (configuration not stated)
- cytotoxicity at 10 µM: 22.1%

SMILES: CCn1cnnc1CNC(=O)NC(c1ccc(OC)cc1)C1CC1 (configuration not stated)
- cytotoxicity at 10 µM: 1.77%

SMILES: CC(C)N(C)CCCNC(=O)c1cnn(C(C)(C)C)c1C(F)(F)F
- cytotoxicity at 10 µM: 7.25%

SMILES: Cc1nc(CN2CCCN(CC(=O)N(C)C(C)(C)C#N)CC2)no1
- cytotoxicity at 10 µM: 9.5%

SMILES: N#Cc1cc(Cl)ccc1N1CCOC(C(N)=O)C1 (configuration not stated)
- cytotoxicity at 10 µM: 11.7%

SMILES: Cn1nc(C(C)(C)C)cc1NC(=O)CSc1nnc[nH]1
- cytotoxicity at 10 µM: 0.353%

SMILES: CC1CN(C)CCN1C(=O)Cc1cc(Cl)c2c(c1)OCCO2 (configuration not stated)
- cytotoxicity at 10 µM: -3.47%

SMILES: CN(C)CCOc1ccc(N(C)S(=O)(=O)c2cnn(C)c2)cc1
- cytotoxicity at 10 µM: -13.3%

SMILES: Cc1cnn(C2CN(CC(O)COCc3ccc4c(c3)OCO4)C2)c1 (configuration not stated)
- cytotoxicity at 10 µM: -5.41%

SMILES: C=C(C)CN1CCC(NC(=O)Nc2cc(C(N)=O)ccc2OC)CC1
- cytotoxicity at 10 µM: 10.8%

SMILES: COCCCC(=O)NC1(c2cccc(Br)c2)CC1
- cytotoxicity at 10 µM: 2.11%

SMILES: COc1cccc(OCC(=O)NS(=O)(=O)c2cc(F)ccc2F)c1
- cytotoxicity at 10 µM: 7.53%

SMILES: CC(c1cccc(O)c1)N(C)S(=O)(=O)c1cccnc1 (configuration not stated)
- cytotoxicity at 10 µM: 9.46%

SMILES: O=C(c1ncoc1C1CCCO1)N1CC2(CCCC2)c2ccccc21 (configuration not stated)
- cytotoxicity at 10 µM: 3.13%

SMILES: COC(=O)NCC(=O)NCC1(c2c(F)cccc2F)CCCC1
- cytotoxicity at 10 µM: -3.56%

SMILES: CCCn1nnnc1COc1ccc(C(=O)OC)cc1
- cytotoxicity at 10 µM: -5.58%

SMILES: c1cnnc(NCC2CN(CCn3cncn3)CCO2)c1 (configuration not stated)
- cytotoxicity at 10 µM: -3.16%

SMILES: Cc1cnn(CCNCCCOc2ccc3c(c2)OCO3)c1
- cytotoxicity at 10 µM: -3.6%

SMILES: Cc1ccc(NC(=O)CCC2CC2)cc1N1CCOC1=O
- cytotoxicity at 10 µM: 3.86%

SMILES: CC(C)COC(C)C(=O)NCc1ccccc1Cn1ccnc1 (configuration not stated)
- cytotoxicity at 10 µM: 4.9%

SMILES: O=C(NCCNCC1CNc2ccnn2C1)c1ccc(F)cc1 (configuration not stated)
- cytotoxicity at 10 µM: -8.75%

SMILES: CCc1ccc(CN2CCC3(CC(C(=O)NCC(C)C)=NO3)C2)o1 (configuration not stated)
- cytotoxicity at 10 µM: 6.46%

SMILES: O=c1ccc2c([nH]1)CCC(NS(=O)(=O)C1CC1)C2 (configuration not stated)
- cytotoxicity at 10 µM: 3.66%

SMILES: CCn1cc2c(n1)C(COC)CN(C(=O)c1ccccn1)C2 (configuration not stated)
- cytotoxicity at 10 µM: 2.61%

SMILES: COc1cccc(OC)c1-c1ccnc2cc(CC(=O)N(C)C)nn12
- cytotoxicity at 10 µM: -8.86%

SMILES: CCc1nn(C)c(Cl)c1CN(CCOC)Cc1cnn(C)c1
- cytotoxicity at 10 µM: -6.5%

SMILES: Cn1c(Cn2ccnc2)nnc1C1CCCN(Cc2ccncc2)C1 (configuration not stated)
- cytotoxicity at 10 µM: 12.1%

SMILES: Cc1cc(Cl)ccc1C(=O)N[C@H]1CN(S(C)(=O)=O)C[C@@H]1C1CC1
- cytotoxicity at 10 µM: 8.9%

SMILES: CC(C)=CCN1CCN(C(=O)c2snnc2C)[C@H]2CS(=O)(=O)C[C@H]21
- cytotoxicity at 10 µM: -0.987%

SMILES: COC1CCN(S(=O)(=O)N2CCC3(CCCNC3=O)C2)CC1 (configuration not stated)
- cytotoxicity at 10 µM: 1.1%

SMILES: COc1ccc(-c2cccc(-c3ccn(CCCN(C)C)n3)c2)nn1
- cytotoxicity at 10 µM: -1.01%

SMILES: Cc1cc(CN(C)CC2(O)CCCN(CCC3CCCCC3)C2=O)no1 (configuration not stated)
- cytotoxicity at 10 µM: -14.4%

SMILES: CCCc1nccn1-c1ccncc1
- cytotoxicity at 10 µM: 17.3%

SMILES: O=C(O)[C@@H]1CN(Cc2ccc3nsnc3c2)C[C@H]1c1cccnc1
- cytotoxicity at 10 µM: 4.46%

SMILES: O=C(C1CC1)N1C[C@H]2CNC[C@@]2(C(=O)NCCCc2ccccc2)C1
- cytotoxicity at 10 µM: -0.371%

SMILES: CN(C)C[C@H]1CC[C@@H](Cc2ccc3c(cnn3C)c2)O1
- cytotoxicity at 10 µM: -1.07%

SMILES: CCc1cn[nH]c1C1CCCN(C(=O)c2cc(C(C)C)on2)C1 (configuration not stated)
- cytotoxicity at 10 µM: -8.6%

SMILES: COC(=O)c1ccn(CC(=O)Nc2nn(CC3CC3)c3ccccc23)n1
- cytotoxicity at 10 µM: 4.95%

SMILES: Cc1nc2c(c(N3CCN(c4ncccc4C(N)=O)CC3)n1)CCNC2
- cytotoxicity at 10 µM: -4.69%

SMILES: O=C(CCc1ccco1)N1CCc2[nH]nc(COc3ccccc3)c2C1
- cytotoxicity at 10 µM: 0.86%

SMILES: CN1CC=C(CCN(C)C(=O)CCc2ccccc2)CC1
- cytotoxicity at 10 µM: -5.84%

SMILES: CCn1c(C2CCN(C(=O)c3cc(C4CC4)on3)CC2)nn(C)c1=O
- cytotoxicity at 10 µM: -5.82%

SMILES: CSCCC(O)C(=O)N1CCCN(Cc2ccc(F)cc2)CC1 (configuration not stated)
- cytotoxicity at 10 µM: 5.14%

SMILES: CN1CC2(CCN(C(=O)c3ccc4c(=O)n(C)cnc4c3)CC2)CC1=O
- cytotoxicity at 10 µM: 5.58%

SMILES: Cc1ccccc1-c1noc(-c2ccc(NCC3COCCO3)nc2)n1 (configuration not stated)
- cytotoxicity at 10 µM: 3.41%

SMILES: CCCc1cncnc1N1CCCC2(CCC(=O)N(C3CCCC3)C2)C1 (configuration not stated)
- cytotoxicity at 10 µM: 0.887%

SMILES: O[C@@]1(CN2CCN(Cc3ccncc3)CC2)CCCN2CCCC[C@@H]21
- cytotoxicity at 10 µM: 8.91%

SMILES: Cc1nn(CCO)cc1CN1CCC(C(C)N2CCCC2)CC1 (configuration not stated)
- cytotoxicity at 10 µM: -1.04%

SMILES: Cc1nn(C)c(C)c1CCC(=O)NCc1csc(N2CCCC2)n1
- cytotoxicity at 10 µM: -4.55%

SMILES: Cc1nnsc1C(=O)N1CCC2(CC1)c1nc[nH]c1CCN2CC(C)C
- cytotoxicity at 10 µM: 26.3%

SMILES: Cc1nn(-c2ccccc2)c2c1C(c1ccc(C(=O)O)cc1)CC(=O)N2 (configuration not stated)
- cytotoxicity at 10 µM: 10.6%

SMILES: COc1c(C)cnc(CN2CCC(C(=O)N(C)C)CC2)c1C
- cytotoxicity at 10 µM: -12.6%

SMILES: CCc1nc2n(n1)CC(NCc1ccnc(-c3ccccc3)n1)CC2 (configuration not stated)
- cytotoxicity at 10 µM: -8.3%

SMILES: Cc1nc(-c2nnc[nH]2)sc1C(=O)N(Cc1cccnc1)C1CC1
- cytotoxicity at 10 µM: -5.79%

SMILES: Cc1ccc(C(=O)N2CCN(CCc3cccs3)CC2)c(=O)[nH]1
- cytotoxicity at 10 µM: -3.94%

SMILES: c1ccc(-c2nc(CN3CCCC3Cn3cncn3)cs2)cc1 (configuration not stated)
- cytotoxicity at 10 µM: -14%

SMILES: CCN1CCN(C2CCN(Cc3c(C)noc3C)CC2)C1=O
- cytotoxicity at 10 µM: -7.85%

SMILES: c1ccc(-c2nnc(CNCCn3cccn3)o2)cc1
- cytotoxicity at 10 µM: -10.7%

SMILES: O=C(NCCN1CCOCC1)NCC(O)c1cccc(F)c1 (configuration not stated)
- cytotoxicity at 10 µM: -9.24%

SMILES: O=C(NCCn1ccnc1)N1CCN(c2nccs2)CC1
- cytotoxicity at 10 µM: -3.68%

SMILES: CCOc1ncccc1C(=O)N1CCCC1c1c(C)nn(C)c1OC (configuration not stated)
- cytotoxicity at 10 µM: -13%

SMILES: CN(C)c1ncc(CN2CCC(O)(c3ccccc3F)CC2)cn1
- cytotoxicity at 10 µM: 2.4%

SMILES: CCCSc1ncc(CN(C)CCN2CCCCC2)cn1
- cytotoxicity at 10 µM: -1.39%

SMILES: Cn1ccnc1C(=O)N1CCC2(CC1)CC(Oc1cccnc1)CO2 (configuration not stated)
- cytotoxicity at 10 µM: 3.04%

SMILES: Cc1nc(CN2CCN(C)C(=O)C23CCN(C(C)C)CC3)cs1
- cytotoxicity at 10 µM: 2.33%

SMILES: CC1CCN(C(=O)C2(Cc3cc(C4CCOC4)no3)CCNCC2)CC1 (configuration not stated)
- cytotoxicity at 10 µM: -3.04%

SMILES: CCN(CC)S(=O)(=O)N1CCc2nc(C3CCNCC3)ncc2C1
- cytotoxicity at 10 µM: -5.66%

SMILES: Cc1cccc(N2CCOCC3(C2)CN(c2ccoc2)C(=O)CO3)n1 (configuration not stated)
- cytotoxicity at 10 µM: 4.39%

SMILES: O=C1[C@H]2CN(Cc3nccs3)C[C@H]2CN1c1ccsc1
- cytotoxicity at 10 µM: 3.06%

SMILES: CNC(=O)c1cc2c(nc1NCC1CC1)CCN(c1ccncn1)CC2
- cytotoxicity at 10 µM: 3.17%

SMILES: O=C(NC1CCCC1)[C@@H]1CN(Cc2nccs2)C[C@H]2OCC[C@H]21
- cytotoxicity at 10 µM: 4.91%

SMILES: COc1ccc(CN2C[C@@H]3OCCN(c4ncccn4)[C@@H]3C2)cc1
- cytotoxicity at 10 µM: 4.71%

SMILES: FC(F)(F)CCc1ccnc(NC2CCC(n3cnnc3)CC2)n1 (configuration not stated)
- cytotoxicity at 10 µM: -6.71%

Source: ChEMBL document CHEMBL4513216, “Probing the Open Global Health Chemical Diversity Library for Multistage-Active Starting Points for Next-Generation Antimalarials” (ACS Infect Dis, 2020)
